Activity calls are given as the source filed them. The calls are words filed in the database; no cut-off is given here.
Columns and labels:
661W [1] = assay: Cytoprotective activity in mouse 661W cells assessed as inhibition of t-BHP induced oxidative stress by measuring increase in cell viability at 50 to 100 uM after 24 hrs by MTT assay (Rvb < 50%); format: functional, cell-based
661W [2] = assay: Cytoprotective activity in mouse 661W cells assessed as reduction in tBHP-induced ROS level at 20 to 50 uM after 2 hrs by […] fluorescent microscopic analysis; format: functional, cell-based
How it was run: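 661W cells seeded on coverslips for 18 h, then exposed 2 h to 55 μM tBHP with or without test agent or (+)-pentazocine. ROS are detected with CellROX green dye by epifluorescence, with DAPI marking nuclei. Fluorescence intensity is quantified as mean ± SD from three independent experiments, each run in duplicate.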

[3] = target: 5-hydroxytryptamine receptor 7 (Homo sapiens, UniProt P34969); assay: Displacement of [3H]-LSD from human recombinant 5-HT7 receptor expressed in stable HEK cells after 90 mins by microbeta scintillation counting method; format: cell-based; conditions: read-out: pKi (converted)
How it was run: (§1)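 Run by NIMH Psychoactive Drug Screening Program. Otherwise, competition binding curves are generated and pKi is taken from a sigmoidal curve fit. Data are either triplicate measurements within one experiment, with the error from the fit, or the mean of repeated experiments, each run in triplicate.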

[4] = target: T1, 5-hydroxytryptamine receptor 1A (Homo sapiens, UniProt P08908); assay: Displacement of [3H]-Way100635 from human recombinant 5-HT1A expressed in stable CHO cells after 90 mins by microbeta scintillation counting method; format: cell-based; conditions: read-out: pKi (converted); how it was run: as §1
T1 sequence (P08908 whole entry): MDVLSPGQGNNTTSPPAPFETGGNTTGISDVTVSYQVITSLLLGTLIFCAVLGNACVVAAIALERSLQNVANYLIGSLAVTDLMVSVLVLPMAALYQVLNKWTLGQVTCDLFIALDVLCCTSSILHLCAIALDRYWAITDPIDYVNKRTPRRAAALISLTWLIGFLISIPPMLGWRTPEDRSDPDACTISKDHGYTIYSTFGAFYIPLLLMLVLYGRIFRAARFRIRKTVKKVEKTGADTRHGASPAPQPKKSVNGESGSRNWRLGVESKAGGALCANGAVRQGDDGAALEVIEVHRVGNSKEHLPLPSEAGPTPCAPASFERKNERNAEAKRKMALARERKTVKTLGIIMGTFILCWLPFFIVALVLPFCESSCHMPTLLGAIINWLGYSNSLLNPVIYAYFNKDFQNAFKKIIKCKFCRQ

[5] = target: T2, 5-hydroxytryptamine receptor 2B (Homo sapiens, UniProt P41595); assay: Displacement of [3H]-LSD from human recombinant 5-HT2B receptor stably expressed in HEK cells after 90 mins by microbeta scintillation counting method; format: cell-based; how it was run: as §1
[6] = target: T3, Sigma intracellular receptor 2 (Homo sapiens, UniProt Q5BJF2); assay: Displacement of […] from human recombinant sigma2 receptor expressed in HEKT cells after 90 mins by microbeta scintillation counting method; format: cell-based; how it was run: as §1
[7] = target: Sigma non-opioid intracellular receptor 1 (Homo sapiens, UniProt Q99720); assay: Displacement of [3H]-Pentazocine from human recombinant sigma1 receptor expressed in HEKT cells after 90 mins by microbeta scintillation counting method; format: cell-based
[8] = target: T2, 5-hydroxytryptamine receptor 2B; assay: Displacement of [3H]-LSD from human recombinant 5-HT2B receptor stably expressed in HEK cells at 10 uM after 90 mins by microbeta scintillation counting method relative to control; format: cell-based
How it was run: (§2)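 Radioligand binding run by the NIMH Psychoactive Drug Screening Program. […] Otherwise Ki comes from sigmoidal curve fits of triplicate measurements in a single experiment, or is averaged over repeated experiments each run in triplicate.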

[9] = target: T3, Sigma intracellular receptor 2; assay: Displacement of […] from human recombinant sigma2 receptor expressed in HEKT cells at 10 uM after 90 mins by microbeta scintillation counting method relative to control; format: cell-based; how it was run: as §2
Homo sapiens [10] = species: Homo sapiens; assay: Selectivity index, ratio of Ki for human recombinant 5-HT2B receptor to Ki for human recombinant sigma1 receptor
Homo sapiens [11] = species: Homo sapiens; assay: Selectivity index, ratio of Ki for human recombinant sigma2 receptor to Ki for human recombinant sigma1 receptor
How it was run: (§3)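 Both Ki values in each ratio come from NIMH Psychoactive Drug Screening Program radioligand binding. […] Other targets were given full binding curves, measured in triplicate, and Ki was taken from a sigmoidal curve fit. Some values were repeated in duplicate or triplicate independent experiments.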

Homo sapiens [12] = species: Homo sapiens; assay: Selectivity index, ratio of Ki for human recombinant sigma2 receptor to Ki for human recombinant 5-HT2B receptor; how it was run: as §3

T3 sequence (Q5BJF2 whole entry): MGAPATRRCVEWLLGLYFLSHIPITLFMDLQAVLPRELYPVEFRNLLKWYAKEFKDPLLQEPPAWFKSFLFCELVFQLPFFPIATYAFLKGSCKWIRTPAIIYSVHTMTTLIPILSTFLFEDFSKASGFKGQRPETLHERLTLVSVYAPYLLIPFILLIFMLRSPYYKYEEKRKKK
T2 sequence (P41595 whole entry): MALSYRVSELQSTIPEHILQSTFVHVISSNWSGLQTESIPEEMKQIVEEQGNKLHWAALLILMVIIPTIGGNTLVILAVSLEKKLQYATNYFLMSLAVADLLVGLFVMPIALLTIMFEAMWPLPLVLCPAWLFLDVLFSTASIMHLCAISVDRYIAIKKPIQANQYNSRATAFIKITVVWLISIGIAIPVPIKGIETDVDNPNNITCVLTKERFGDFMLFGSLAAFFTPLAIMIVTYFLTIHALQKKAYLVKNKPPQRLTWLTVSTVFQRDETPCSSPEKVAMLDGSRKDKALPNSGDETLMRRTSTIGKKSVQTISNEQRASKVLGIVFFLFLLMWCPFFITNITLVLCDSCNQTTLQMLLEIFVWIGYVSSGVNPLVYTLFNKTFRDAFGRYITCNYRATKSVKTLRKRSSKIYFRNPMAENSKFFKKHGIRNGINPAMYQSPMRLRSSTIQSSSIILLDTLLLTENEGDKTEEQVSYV
Sequence of Sigma non-opioid intracellular receptor 1 (Q99720 whole entry): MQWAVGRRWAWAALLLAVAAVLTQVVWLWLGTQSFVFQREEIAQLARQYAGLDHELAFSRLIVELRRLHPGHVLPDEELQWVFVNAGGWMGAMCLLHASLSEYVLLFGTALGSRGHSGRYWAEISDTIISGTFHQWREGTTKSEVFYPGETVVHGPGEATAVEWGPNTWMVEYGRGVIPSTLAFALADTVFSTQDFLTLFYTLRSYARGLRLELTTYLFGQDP
Sequence of 5-hydroxytryptamine receptor 7 (P34969 whole entry): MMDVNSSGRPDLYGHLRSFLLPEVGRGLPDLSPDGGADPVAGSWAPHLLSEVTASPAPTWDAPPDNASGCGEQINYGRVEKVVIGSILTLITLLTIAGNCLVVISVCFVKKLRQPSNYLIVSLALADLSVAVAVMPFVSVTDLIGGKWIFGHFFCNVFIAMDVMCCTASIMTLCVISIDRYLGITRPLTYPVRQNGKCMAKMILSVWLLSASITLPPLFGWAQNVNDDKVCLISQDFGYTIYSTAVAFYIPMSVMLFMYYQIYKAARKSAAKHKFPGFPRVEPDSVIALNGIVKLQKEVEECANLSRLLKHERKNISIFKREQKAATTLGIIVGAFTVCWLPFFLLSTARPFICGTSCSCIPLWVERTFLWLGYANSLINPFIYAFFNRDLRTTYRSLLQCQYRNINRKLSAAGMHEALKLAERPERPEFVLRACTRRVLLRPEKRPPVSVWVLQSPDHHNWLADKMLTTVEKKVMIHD

SMILES | Ki [3] [µM] | Ki [4] [µM] | Ki ([5]; read-out: pKi (converted)) [µM] | Ki [6] [µM] | Ki ([7]; read-out: pKi (converted)) [µM] | also measured
CC(C)=CCN1CC[C@]2(C)c3cc(O)ccc3C[C@H]1[C@H]2C | – | – | – | – | – | Activity (661W [1]): Active; inhibition (661W [2]): Active
C[C@@]12COc3c(-c4ccccc4)cccc3[C@@H]1CCN2 (racemic) | 0.0234 | 0.2 | 0.158 | 0.126 | 0.0398 | –
CC(=O)N1CC[C@H]2c3cccc(-c4ccccc4)c3OC[C@]21C (racemic) | – | – | 0.501 | 1.26 | – | –
CC(=O)N1CC[C@H]2c3ccccc3N(c3ccccc3)C[C@]21C (racemic) | – | – | > 10 | 1.26 | – | inhibition [8]: < 50%
Cc1cc(C)c2c(c1)OC[C@@]1(C)NCC[C@@H]21 (racemic) | 1.26 | – | 0.0794 | 0.316 | 0.0631 | –
CC[C@H]1c2cc(OC)ccc2OC[C@@]1(C)N (racemic) | – | 2.51 | 0.251 | > 10 | 0.398 | inhibition [9]: < 50%
CN1CC[C@H]2c3ccccc3N(c3ccccc3)C[C@]21C (racemic) | 0.00269 | 0.2 | 0.2 | 0.158 | 0.162 | –
C[C@@]12COc3c(Br)cccc3[C@@H]1CCN2 (racemic) | 0.398 | 1 | 0.02 | 0.631 | 0.501 | –
CC(=O)N1CC[C@H]2c3ccc(O)cc3OC[C@]21C (racemic) | – | – | > 10 | > 10 | > 10 | inhibition [9]: < 50%; inhibition [8]: < 50%
CN1CC[C@H]2c3cccc(-c4ccccc4)c3OC[C@]21C (racemic) | 0.02 | 0.2 | 0.251 | 0.316 | 0.0501 | –
Cc1ccc(N2C[C@@]3(C)NCC[C@H]3c3cc(C)ccc32)cc1 (racemic) | 0.2 | – | 0.316 | 0.316 | 0.251 | –
CC[C@H]1c2c(ccc3ccccc23)OC[C@@]1(C)N (racemic) | 0.692 | 0.316 | – | 2 | 1 | Ki ([5]; read-out: Ki): 0.02 µM
CC[C@H]1c2cc(-c3ccccc3)ccc2OC[C@@]1(C)N (racemic) | – | 2 | 0.126 | 0.316 | – | Ki ([7]; read-out: Ki): 0.016 µM; Ratio Ki (Homo sapiens [10]): 10; Ratio Ki (Homo sapiens [11]): > 200
C[C@@]12COc3cc(O)ccc3[C@@H]1CCN2 (racemic) | – | – | > 10 | 1 | > 10 | inhibition [8]: < 50%
COc1ccc2c(c1)[C@@H]1CCN[C@]1(C)CO2 (racemic) | 0.2 | – | 0.631 | 3.16 | 0.126 | –
CN1CC[C@H]2c3ccc(O)cc3OC[C@]21C (racemic) | – | – | 1 | 3.98 | 0.0501 | –
CC[C@H]1c2ccc(O)cc2OC[C@@]1(C)N (racemic) | – | – | > 10 | > 10 | > 10 | inhibition [9]: < 50%; inhibition [8]: < 50%
CC[C@H]1c2ccc3ccccc3c2OC[C@@]1(C)N (racemic) | 1 | 2.51 | – | 0.316 | 3.16 | Ratio Ki (Homo sapiens [12]): 150; Ki ([5]; read-out: Ki): 0.0035 µM
C[C@@]12COc3cc(OCc4ccccc4)ccc3[C@@H]1CCN2 (racemic) | – | – | 0.126 | 0.1 | 0.00794 | –
C[C@@]12COc3ccc(-c4ccccc4)cc3[C@@H]1CCN2 (racemic) | 1 | – | 0.251 | 0.0794 | 0.0126 | –
C[C@@]12CN(c3ccc(Br)cc3)c3ccc(Br)cc3[C@@H]1CCN2 (racemic) | 0.2 | – | 0.316 | 0.0794 | 0.158 | –

Source: ChEMBL document CHEMBL4304834, “3-Amino-chromanes and Tetrahydroquinolines as Selective 5-HT2B, 5-HT7, or σ1 Receptor Ligands” (ACS Med Chem Lett, 2019)
